This passage reports Activity results from ChEMBL document CHEMBL1141765, “Alkaloids from Alangium javanicum and Alangium grisolleoides that mediate Cu2+-dependent DNA strand scission” (J Nat Prod, 2005).

Several values for one entry are separate records, joined by “and”; a condition that tells them apart may be missing. Equal entries are not always repeated.

Test [1] relates to Escherichia coli. Briefly: Induction of DNA strand scission activity against Escherichia coli pBR322 assessed as form 2 DNA levels at 25 uM after 60 mins by electrophoresis in presence of 20 uM Cu2+. The format is functional. Put shortly:
(§1)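 Supercoiled pBR322 plasmid DNA (500 ng) was incubated with compound, with or without 20 µM Cu2+, in 10 mM Tris-HCl, pH 8.0. Compound came from DMSO, final DMSO ≤5%. Incubation was 37 °C for 60 min. Blank (DNA only) and Cu2+-only controls were included. Samples were run on 1.0% agarose gels with ethidium bromide in TBE, pH 8.3. Form I→Form II conversion was quantified by gel densitometry.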

The test system of test [2] is Escherichia coli. Kind of test: Induction of DNA strand scission activity against Escherichia coli pBR322 assessed as form 2 DNA levels at 10 uM after 60 mins by electrophoresis in presence of 20 uM Cu2+. The format is functional. Put shortly: as §1
The test system of test [3] is Escherichia coli. Kind of test: Induction of DNA strand scission activity against Escherichia coli pBR322 assessed as form 2 DNA levels at 50 uM after 60 mins by electrophoresis in presence of 20 uM Cu2+. The format is functional. Put shortly:
as §1

For test [4], the system named is Escherichia coli. Briefly: Induction of DNA strand scission activity against Escherichia coli pBR322 assessed as form 2 DNA levels at 100 uM after 60 mins by electrophoresis in presence of 20 uM Cu2+. In kind it is functional. Put shortly: as §1
The test system of test [5] is Escherichia coli. Kind of test: Induction of DNA strand scission activity against Escherichia coli pSP64 assessed as form 2 DNA levels at 100 uM after 2 hrs by electrophoresis in presence of equimolar amount of Cu2+.
Test [6] deals with Escherichia coli. Briefly: Induction of DNA strand scission activity against Escherichia coli pSP64 assessed as form 2 DNA levels at 10 uM after 2 hrs by electrophoresis in presence of equimolar amount of Cu2+.
Test [7] deals with Escherichia coli. Kind of test: Induction of DNA strand scission activity against Escherichia coli pSP64 assessed as form 2 DNA levels at 200 uM after 2 hrs by electrophoresis in presence of equimolar amount of Cu2+.
The subject of test [8] is Escherichia coli. Briefly: Induction of DNA strand scission activity against Escherichia coli pBR322 assessed as form 2 DNA levels at 200 uM after 60 mins by electrophoresis in presence of 20 uM Cu2+. In kind it is functional. In a few lines: as §1
For test [9], the system named is Escherichia coli. Kind of test: Induction of DNA strand scission activity against Escherichia coli pBR322 assessed as form 2 DNA levels at 200 uM after 60 mins by electrophoresis in absence of 20 uM Cu2+. The format is functional. Put shortly:
as §1

Test [10] has as its system Escherichia coli. Briefly: Induction of DNA strand scission activity against Escherichia coli pBR322 assessed as form 2 DNA levels at 500 uM after 60 mins by electrophoresis in presence of 20 uM Cu2+. In kind it is functional. Put shortly: as §1
The test system of test [11] is Escherichia coli. Briefly: Induction of DNA strand scission activity against Escherichia coli pBR322 assessed as form 2 DNA levels at 500 uM after 60 mins by electrophoresis in absence of 20 uM Cu2+. In kind it is functional. Put shortly: as §1

Regarding `C=C[C@H]1[C@H](O[C@@H]2O[C@H](CO)[C@@H](O)[C@H](O)[C@H]2O)OC=C2C(=O)N3CC[C@@]4(C(=O)Nc5ccccc54)[C@H]3C[C@H]21`, the Activity in test [1] was 16%; in test [2] it was 10%; in test [3], 20%; in [4], 29%; in test [5], 28% and 16%; in test [6], 0%. Also, the Activity in test [7] is 43% and 35%; in test [8] it was 58%; in test [9], 3%.
As to `C=C[C@H]1[C@H](O[C@@H]2O[C@H](CO)[C@@H](O)[C@H](O)[C@H]2O)OC=C2C(=O)N3CCc4cc(OC)c(O)cc4[C@H]3C[C@H]21`, the Activity stood at 42% in test [10]; 14% in test [2]; 18% in [3]; 25% in test [4]; 3% in test [11]; 30% in test [8].
Consider `C=C[C@H]1[C@H](O[C@@H]2O[C@H](CO)[C@@H](O)[C@H](O)[C@H]2O)OC=C2C(=O)N3CC[C@]4(C(=O)Nc5ccccc54)[C@H]3C[C@H]21`, for which the Activity in test [5] was determined as 5%; in [6], 0%; in [7], 7%.
